From PubChem BioAssay
An excerpt weighted towards active compounds, which were near 7.2% of everything screened.
HEK293 NFkB inh – inhibitors of PMA/ionomycin-induced NF-kB reporter, primary screen, antigen receptor NF-kB inhibitor project, cell-based, HEK-293 luciferase reporter, luminescence; actives 0.21% (n = 62,000); inhibition, % at 3 µM; AID 465, 2006; HEK-293 NF-kB luciferase reporter;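 active means inhibition above the mean of all tested compounds plus 3 SD, cut at about 40% in these data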
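Timing: 1 h pretreatment, 16 h stimulation, 37 °C; system: HEK-293 cells with stable firefly luciferase reporter driven by four HIV NF-kB elements; doses: 3 µM once, 0.30% DMSO; measured by: luciferase luminescence; control set: DMSO and 10 µM reference inhibitor; repeats: single test; reagent: PMA plus ionomycin mix as NF-kB-activating stimulus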
hDAT+cocaine – changed hDAT dopamine uptake under cocaine IC80, either direction, primary screen, cocaine antagonist project, cell-based, LLC-PK1 hDAT, [14C]-dopamine uptake, MLSMR; Sodium-dependent dopamine transporter (Homo sapiens), Q01959; actives 1.3% (n = 110,000); LLC-PK1 hDAT cells, [14C]-dopamine uptake with cocaine IC80; actives deviate in either direction; B-score at 10 µM;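 active means Z score or B-score, a plate-position-corrected score, falls beyond the plate's 99.7% confidence bounds, in either direction; inactive means both scores lie inside the 99.7% bounds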
D1 allo mod – D1 CRE-luciferase signal change, two-sided – cell-based, HEK293 D1, dopamine EC30, D1 allosteric modulator project, primary screen. dopamine EC30 potentiation; actives deviate in either direction. B-score at 10 µM. actives 5.9% (n = 58,000). D(1A) dopamine receptor (Homo sapiens), P21728;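 active means luminescence count or its row- and column-corrected plate score outside the 99.7% band of the plate's sample wells, on either side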
BAP1 block – inhibitors of BAP1 deubiquitinase, primary screen, biochemical, Ub-AMC fluorescence, kinetic; recombinant BAP1, Ub-AMC hydrolysis fluorescence kinetic; hits give low values; calls only at 20 µM; actives 0.48% (n = 72,000);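 active means activity remaining at or below 50% of control, provided the compound also passes the data quality filters; inactive means the rest, including low values that fail the filters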
M1 agonist – M1 muscarinic receptor agonists, primary screen, CHO-M1 cells, Fluo-4 calcium, agonist mode | B-score at 10 µM | actives 3% (n = 64,000) | AID 626, 2007 | Muscarinic acetylcholine receptor M1 | Fluo-4 calcium fluorescence; hits give high values;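 active means fluorescence rise, raw or as B-score row- and column-corrected plate score, outside the 99.7% band of its plate's samples, either direction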
M1 antag – antagonists of rat M1 muscarinic receptor. Muscarinic acetylcholine receptor M1 (Rattus norvegicus), P08482. CHO-M1 cells, Fluo-4 calcium, ACh EC80 antagonist mode; hits give low values. B-score at 10 µM. actives 3.4% (n = 64,000). AID 628, 2007;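 active means calcium fluorescence response, raw or row-and-column corrected B-score, differing from the plate sample mean either way at a set confidence level, mostly lower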
Target sequence (P08482 whole entry, looked up): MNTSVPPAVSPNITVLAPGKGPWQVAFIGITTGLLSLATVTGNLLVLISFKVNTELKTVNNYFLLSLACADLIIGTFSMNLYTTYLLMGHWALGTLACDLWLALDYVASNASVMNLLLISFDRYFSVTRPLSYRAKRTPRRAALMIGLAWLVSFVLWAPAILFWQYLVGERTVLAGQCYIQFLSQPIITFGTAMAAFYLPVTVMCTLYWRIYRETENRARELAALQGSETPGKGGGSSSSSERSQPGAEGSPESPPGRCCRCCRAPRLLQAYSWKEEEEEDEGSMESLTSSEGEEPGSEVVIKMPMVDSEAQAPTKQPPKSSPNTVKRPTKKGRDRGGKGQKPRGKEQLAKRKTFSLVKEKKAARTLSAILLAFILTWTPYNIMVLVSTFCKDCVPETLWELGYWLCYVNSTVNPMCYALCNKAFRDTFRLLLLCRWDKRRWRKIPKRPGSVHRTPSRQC
D1 PAM confirm – D1 receptor positive allosteric modulators, retest, confirmation, cell-based, HEK293 D1, CRE-luciferase, duplicate; shares compounds with D1 allo mod; dopamine EC30 potentiation; hits give high values; luminescence at 10 µM; actives 88% (n = 2,200); AID 642, 2007;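 active means luminescence in either of two replicates above the same-plate mean plus 3 SD of the low-dose dopamine control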
D1 no dopamine – D1 receptor agonism without dopamine, confirmation, mechanism study for D1 allosteric modulator project, cell-based, HEK293 D1, CRE-luciferase, secondary assay 1 | shares compounds with D1 allo mod | luminescence, no dopamine; hits give high values | luminescence at 10 µM | actives 0.8% (n = 1,900) | AID 646, 2007; in the data active means luminescence above about 3900
Isoprot counter – alters isoproterenol CRE-luciferase response in HEK293 cells; calls only at 10 µM; actives 63% (n = 2,200); shares compounds with D1 allo mod; AID 647; HEK293 D1 CRE-luciferase, isoproterenol EC30 counter-screen;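 active means luminescence in either replicate above plate mean of wells with a partly effective reference agonist dose plus 3 SD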;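 further: isoproterenol raises cAMP through native beta-adrenoceptor Gs so signal bypasses D1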
A number is an active result; . = inactive; / = no result shown; + = active, no number.

SMILES	HEK293 NFkB inh	hDAT+cocaine	D1 allo mod	BAP1 block	M1 agonist	M1 antag	D1 PAM confirm	D1 no dopamine	Isoprot counter
CCN(CC)C(=O)c1sc(NC(=O)c2ccoc2C)c(C(=O)OC)c1C	.	.	.	.	.	.	/	/	/
CCOC(=O)c1ccc(N2C(=O)c3ccccc3C2=O)cc1	/	/	/	.	/	/	/	/	/
COC(=O)c1ccccc1NC(=O)COc1ccc(S(=O)(=O)N2CCCC2)cc1C	.	.	3.24	/	.	.	5776	.	.
COc1ccc(C(=O)CSc2nnnn2C)cc1	/	/	/	.	/	/	/	/	/
CCOC(=O)c1c(NC(=O)CSc2n[nH]c(N)n2)sc(CC)c1C	.	.	7.9	.	.	.	14984	.	+
O=C(O)Cn1c(CC(=O)N2CCCC2)nc2ccccc21	.	.	.	.	.	.	/	/	/
COc1ccccc1C(=O)Nc1cc(-c2nc3ncccc3o2)ccc1C	/	/	/	.	/	/	/	/	/
CCn1cc(C(=O)NCc2ccccc2OC)c(=O)c2cc(S(=O)(=O)N(C)C)ccc21	.	.	7.75	.	.	.	13952	.	+
Cn1c(=O)c2c(nc(Oc3cccc(C4Nc5ccc6ccccc6c5C5=C4C(=O)CC(C)(C)C5)c3)n2C)n(C)c1=O (centres undefined)	/	/	/	.	/	/	/	/	/
Cc1cc(OC(=O)N2CCOCC2)cc(C)c1Cl	.	.	.	.	.	.	/	/	/
COc1ccc(-c2nc(CN3CCC(C(=O)N4CCc5ccccc54)CC3)c(C)o2)cc1OC	.	.	2.8	.	.	.	6820	.	+
Cc1cc2n(n1)C(c1ccsc1)Nc1ccccc1-2 (centres undefined)	.	.	14	/	.	.	15520	/	+
CCCCCCNC(=O)C1CC(=O)N(c2ccc(C)c(Cl)c2)C1 (centres undefined)	/	/	/	.	/	/	/	/	/
CCc1c(C)nc2ncnn2c1NCCc1ccc(OC)c(OC)c1	.	.	.	.	.	.	/	/	/
CC(C)Sc1nc2c(c(=O)[nH]c(=O)n2C)n1CCc1ccccc1	.	.	25.7	.	.	.	24288	.	+
CCCNc1nc2c(c(=O)[nH]c(=O)n2C)n1CCc1ccccc1	.	.	3.13	.	.	.	8752	.	.
CCOC(=O)C1=C(C)N(C)C(=S)NC1c1ccc(OC(=O)c2ccccc2)cc1 (centres undefined)	/	/	/	.	/	/	/	/	/
Cc1c(C(=O)OCC(C)C)[nH]c2c1C(=O)CC(c1ccco1)C2 (centres undefined)	.	.	5.8	.	.	.	12056	.	.
O=C1NC(c2cccc3ccccc23)Nc2sc3c(c21)CCCC3 (centres undefined)	/	/	/	.	/	/	/	/	/
Cc1c(C)c2ccc(OC3CCCCC3=O)cc2oc1=O (centres undefined)	.	/	2.5	.	.	.	6564	.	.
CCc1nc(N)c(C#N)c(-c2ccc(OC)c(OC)c2)c1C	.	.	6.7	.	.	.	11376	.	+
COc1ccc(-c2cn3c(C)c(C(=O)Nc4cccc(NC(C)=O)c4)sc3n2)cc1	.	.	.	/	.	.	/	/	/
O=c1c2c(sc3ccccc13)NCN(Cc1ccccc1)C2	/	/	/	.	/	/	/	/	/
C=CCSc1nc(N)c2c(C)c(C)sc2n1	.	.	4.9	.	.	.	18248	.	+
CCc1nc(N)c(C#N)c(-c2ccncc2)c1C	.	.	4.4	.	.	.	15468	.	.
SMILES	HEK293 NFkB inh	hDAT+cocaine	D1 allo mod	BAP1 block	M1 agonist	M1 antag	D1 PAM confirm	D1 no dopamine	Isoprot counter
c1ccc2c(c1)nc(Nc1ccc3c(c1)OCO3)c1nnnn12	.	.	8.6	.	.	.	10812	.	+
CCOc1cc(CNCCO)cc(Br)c1OCc1ccccc1Cl	/	.	/	/	/	/	/	/	/
COc1ccc2ncn(-c3ccccc3)c2c1	.	.	5.1	.	.	.	8964	.	.
O=C(CSc1nc2ccccc2[nH]1)Nc1cc(C(F)(F)F)ccc1N1CCOCC1	.	.	4.04	.	.	.	7804	/	.
Cc1cc(C)n2nc(SC(C)C(=O)NCc3ccco3)nc2n1 (centres undefined)	.	.	7.1	.	.	.	.	.	.
CC(=O)Nc1nc(CC(C)C)cc(-c2ccco2)c1C#N	.	.	9.7	.	.	.	15584	/	+
COCCCNc1oc(-c2ccccc2F)nc1C#N	.	.	5.83	.	.	.	11980	.	+
COc1ccc(-c2cc(C(F)(F)F)nc(SCC(=O)NCc3ccco3)n2)cc1OC	.	.	13	.	.	.	18992	.	+
CCn1c(CSc2nc3ccccc3[nH]2)nc2cc(C(=O)O)ccc21	/	.	/	/	/	/	/	/	/
Cc1cc2nc(Nc3nc(-c4ccccc4)cc(=O)[nH]3)nc(C)c2cc1C	/	/	/	.	/	/	/	/	/
Cc1ccc(-c2nc3ccccc3n2C)o1	/	.	/	/	/	/	/	/	/
CCC(C(=O)NC1CCCC1)N(C(=O)Cn1nnc(-c2ccc(OC)c(OC)c2)n1)C1CCCCC1 (centres undefined)	.	.	6.8	.	.	.	9072	.	+
Cc1cc(=O)oc2cc(OCC(=O)NCCc3nc4ccccc4[nH]3)ccc12	.	.	3.22	.	.	.	6860	.	.
COC1(OC)N=C(N)C2(C#N)C(c3cccc(Oc4ccccc4)c3)C12C#N (centres undefined)	.	.	18.9	.	.	.	16148	.	+
COc1ccc(-n2c(SCC#N)nnc2-c2ccc(NS(=O)(=O)c3ccc(C)cc3)cc2)cc1	.	.	9.9	.	.	.	21068	.	+
Cc1ccccc1NC(=O)C(c1ccccc1)N1CCOCC1 (centres undefined)	/	/	/	.	/	/	/	/	/
CC(C)CCn1c(Sc2nc3ccccc3s2)nc2c1c(=O)[nH]c(=O)n2C	.	.	21	.	.	.	19816	.	+
CCSc1nnc2c(n1)OC1(CCCC1)Nc1ccccc1-2	.	.	6.6	.	.	.	15136	.	+
COc1ccccc1-c1nc(-c2ccc(C)nc2OC)no1	.	.	.	.	.	.	/	/	/
Cc1ccc(-n2c(=O)[nH]c3c(C(N)=O)nc(CC(C)C)nc32)cc1	.	.	7.8	.	.	.	20900	.	+
